ChEMBL document CHEMBL1828552, “Synthesis and studies of novel 2-(4-cyano-3-trifluoromethylphenyl amino)-4-(quinoline-4-yloxy)-6-(piperazinyl/piperidinyl)-s-triazines as potential antimicrobial, antimycobacterial and anticancer agents” (2011)
≈ marks a conversion by molar mass, not a printed value.

How the values were obtained:
[1] = system: Salmonella typhi; test: Antibacterial activity against 10^5 CFU/mL Salmonella typhi MTCC 733 after 24 hrs by disc diffusion technique; type: functional, Salmonella enterica subsp. enterica serovar Typhi
Method in brief: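 Disc diffusion. Mueller-Hinton agar autoclaved 120 °C 30 min, poured 5 mm deep. Surface swabbed with 10⁵ CFU/mL suspension […]. 6.25 mm filter-paper discs soaked in compound in DMSO; DMSO-only disc as blank. Incubated 37 ± 1 °C, 24 h for bacteria or 48 h for fungi. Ciprofloxacin and ketoconazole discs as reference drugs. Inhibition zone measured in mm.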

[2] = system: Candida albicans; test: Antifungal activity against 10^5 CFU/mL Candida albicans MTCC 183 after 48 hrs by agar streak dilution method; type: functional; details: MTCC 183, 48 h
Method in brief: (§1)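 Agar streak dilution for fungi. Stock 100 µg/mL in DMSO; graded amounts were mixed into molten Sabouraud dextrose agar and poured at 4–5 mm depth. Serial dilutions ran over […]. About 10⁵ CFU/mL inoculum was applied, with incubation at 37 ± 1 °C for 48 h. MIC was read from the dilution series.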

[3] = system: Aspergillus fumigatus; test: Antifungal activity against 10^5 CFU/mL Aspergillus fumigatus MTCC 343 after 48 hrs by disc diffusion technique; type: functional
[4] = system: Proteus vulgaris; test: Antibacterial activity against 10^5 CFU/mL Proteus vulgaris MTCC 1771 after 24 hrs by agar streak dilution method; type: functional; details: MTCC 1771, 24 h
Method in brief: (§2)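 Agar streak dilution. Stock 100 µg/mL in DMSO; graded amounts were mixed into molten nutrient agar and poured at 4–5 mm depth. Plates carried serial dilutions over […]. About 10⁵ CFU/mL of each bacterium was applied, and plates were incubated at 37 ± 1 °C for 24 h. MIC was read from the dilution series.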

[5] = system: Salmonella typhi; test: Antibacterial activity against 10^5 CFU/mL Salmonella typhi MTCC 733 after 24 hrs by agar streak dilution method; type: functional, Salmonella enterica subsp. enterica serovar Typhi; details: Salmonella enterica, MTCC 733, 24 h
[6] = system: Aspergillus clavatus; test: Antifungal activity against 10^5 CFU/mL Aspergillus clavatus MTCC 1323 after 48 hrs by disc diffusion technique; type: functional
[7] = system: Aspergillus niger; test: Antifungal activity against 10^5 CFU/mL Aspergillus niger MTCC 282 after 48 hrs by disc diffusion technique; type: functional
[8] = system: Bacillus cereus; test: Antibacterial activity against 10^5 CFU/mL Bacillus cereus MTCC 619 after 24 hrs by disc diffusion technique; type: functional
Method in brief: (§3)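 Disc diffusion on Mueller–Hinton agar poured 5 mm deep. The surface was swabbed with a 10⁵ CFU/mL […] suspension. Filter-paper discs 6.25 mm in diameter were soaked in compound in DMSO and placed on the agar. Plates were incubated 24 h at 37 ± 1 °C, and the inhibition zone was measured in mm. A DMSO disc served as blank.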

[9] = system: Escherichia coli; test: Antibacterial activity against 10^5 CFU/mL Escherichia coli MTCC 739 after 24 hrs by disc diffusion technique; type: functional; method in brief: as §3
[10] = system: DU-145; test: Cytotoxicity against […] human DU145 cells after 48 hrs by SRB assay; type: functional; details: DU-145, 48 h
Method in brief: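 SRB assay in DU-145 cells grown in RPMI 1640 with 10% FBS and 2 mM L-glutamine. Cells were plated and held 24 h before addition of four 10-fold concentrations. After 48 h, cells were TCA-fixed, stained with 0.4% SRB and read at 540 nm. GI50, TGI and LC50 were derived against time-zero and control wells; each value is the mean of three experiments.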

[11] = system: Candida albicans; test: Antifungal activity against 10^5 CFU/mL Candida albicans MTCC 183 after 48 hrs by disc diffusion technique; type: functional
[12] = system: Aspergillus fumigatus; test: Antifungal activity against 10^5 CFU/mL Aspergillus fumigatus MTCC 343 after 48 hrs by agar streak dilution method; type: functional; details: MTCC 343, 48 h; method in brief: as §1
[13] = system: Escherichia coli; test: Antibacterial activity against 10^5 CFU/mL Escherichia coli MTCC 739 after 24 hrs by agar streak dilution method; type: functional; details: MTCC 739, 24 h; method in brief: as §2
[14] = system: Staphylococcus aureus; test: Antibacterial activity against 10^5 CFU/mL Staphylococcus aureus MTCC 96 after 24 hrs by agar streak dilution method; type: functional; details: MTCC 96, 24 h; method in brief: as §2
[15] = system: Aspergillus clavatus; test: Antifungal activity against 10^5 CFU/mL Aspergillus clavatus MTCC 1323 after 48 hrs by agar streak dilution method; type: functional; details: MTCC 1323, 48 h; method in brief: as §1
[16] = system: Pseudomonas aeruginosa; test: Antibacterial activity against 10^5 CFU/mL Pseudomonas aeruginosa MTCC 741 after 24 hrs by disc diffusion technique; type: functional; method in brief: as §3
[17] = system: Shigella flexneri; test: Antibacterial activity against 10^5 CFU/mL Shigella flexneri MTCC 1457 after 24 hrs by disc diffusion technique; type: functional; method in brief: as §3
[18] = system: Staphylococcus aureus; test: Antibacterial activity against 10^5 CFU/mL Staphylococcus aureus MTCC 96 after 24 hrs by disc diffusion technique; type: functional; method in brief: as §3
[19] = system: Pseudomonas aeruginosa; test: Antibacterial activity against 10^5 CFU/mL Pseudomonas aeruginosa MTCC 741 after 24 hrs by agar streak dilution method; type: functional; details: MTCC 741, 24 h; method in brief: as §2
[20] = system: Shigella flexneri; test: Antibacterial activity against 10^5 CFU/mL Shigella flexneri MTCC 1457 after 24 hrs by agar streak dilution method; type: functional; details: MTCC 1457, 24 h; method in brief: as §2
[21] = system: Bacillus cereus; test: Antibacterial activity against 10^5 CFU/mL Bacillus cereus MTCC 619 after 24 hrs by agar streak dilution method; type: functional; details: MTCC 619, 24 h; method in brief: as §2
[22] = system: Proteus vulgaris; test: Antibacterial activity against 10^5 CFU/mL Proteus vulgaris MTCC 1771 after 24 hrs by disc diffusion technique; type: functional; method in brief: as §3
[23] = system: Klebsiella pneumoniae; test: Antibacterial activity against 10^5 CFU/mL Klebsiella pneumoniae MTCC 109 after 24 hrs by agar streak dilution method; type: functional; details: MTCC 109, 24 h; method in brief: as §2
[24] = system: Klebsiella pneumoniae; test: Antibacterial activity against 10^5 CFU/mL Klebsiella pneumoniae MTCC 109 after 24 hrs by disc diffusion technique; type: functional; method in brief: as §3
[25] = system: Aspergillus niger; test: Antifungal activity against 10^5 CFU/mL Aspergillus niger MTCC 282 after 48 hrs by agar streak dilution method; type: functional; details: MTCC 282, 48 h; method in brief: as §1
[26] = system: Mycobacterium tuberculosis; test: Antimycobacterial activity against 10^4 to 10^7 CFU/mL Mycobacterium tuberculosis H37Rv at 6.25 ug/ml by BACTEC MGIT method; type: functional
Method in brief: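 Primary screen at 6.25 in the BACTEC MGIT system: modified Middlebrook 7H9 broth tubes with compound, seeded with 10⁴-10⁷ CFU/mL H37Rv plus 0.1 mL egg-based L.J. medium. Incubated at 37 ± 1 °C and read daily from day 2 under UV light against positive and uninoculated controls.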

SMILES	inhibition zone (IZ) [1]	MIC [2]	inhibition zone (IZ) [3]	MIC [4]	MIC [5]	inhibition zone (IZ) [6]	inhibition zone (IZ) [7]	inhibition zone (IZ) [8]	inhibition zone (IZ) [9]	GI50 [10]	LC50 (concentration giving 50% net cell kill relative to time zero) [10]	TGI [10]	inhibition zone (IZ) [11]	MIC [12]	MIC [13]	MIC [14]	MIC [15]	inhibition zone (IZ) [16]	inhibition zone (IZ) [17]	inhibition zone (IZ) [18]	other results
N#Cc1ccc(Nc2nc(Oc3ccnc4ccccc34)nc(N3CCN(C(c4ccccc4)c4ccc(Cl)cc4)CC3)n2)cc1C(F)(F)F (centres undefined)	25 mm	25 µg/mL (≈ 36.1 µM)	26 mm	6.25 µg/mL (≈ 9.02 µM)	25 µg/mL (≈ 36.1 µM)	25 mm	25 mm	25 mm	23 mm	> 100 µM	> 100 µM	> 100 µM	25 mm	25 µg/mL (≈ 36.1 µM)	50 µg/mL (≈ 72.1 µM)	12.5 µg/mL (≈ 18 µM)	50 µg/mL (≈ 72.1 µM)	24 mm	22 mm	25 mm	MIC [19]: 12.5 µg/mL (≈ 18 µM); MIC [20]: 25 µg/mL (≈ 36.1 µM); MIC [21]: 12.5 µg/mL (≈ 18 µM); inhibition zone (IZ) [22]: 27 mm; MIC [23]: 12.5 µg/mL (≈ 18 µM); inhibition zone (IZ) [24]: 25 mm; MIC [25]: 25 µg/mL (≈ 36.1 µM)
N#Cc1ccc(Nc2nc(Oc3ccnc4ccccc34)nc(N3CCN(c4ccccc4F)CC3)n2)cc1C(F)(F)F	24 mm	25 µg/mL (≈ 42.6 µM)	25 mm	6.25 µg/mL (≈ 10.7 µM)	25 µg/mL (≈ 42.6 µM)	24 mm	25 mm	27 mm	26 mm	> 100 µM	> 100 µM	> 100 µM	26 mm	25 µg/mL (≈ 42.6 µM)	12.5 µg/mL (≈ 21.3 µM)	25 µg/mL (≈ 42.6 µM)	50 µg/mL (≈ 85.2 µM)	22 mm	23 mm	24 mm	MIC [19]: 50 µg/mL (≈ 85.2 µM); MIC [20]: 25 µg/mL (≈ 42.6 µM); MIC [21]: 6.25 µg/mL (≈ 10.7 µM); inhibition zone (IZ) [22]: 25 mm; MIC [23]: 12.5 µg/mL (≈ 21.3 µM); inhibition zone (IZ) [24]: 26 mm; MIC [25]: 25 µg/mL (≈ 42.6 µM)
N#Cc1ccc(Nc2nc(Oc3ccnc4ccccc34)nc(N3CCN(c4ccc(F)cc4)CC3)n2)cc1C(F)(F)F	24 mm	50 µg/mL (≈ 85.2 µM)	24 mm	25 µg/mL (≈ 42.6 µM)	25 µg/mL (≈ 42.6 µM)	25 mm	26 mm	26 mm	22 mm	> 100 µM	> 100 µM	> 100 µM	24 mm	50 µg/mL (≈ 85.2 µM)	50 µg/mL (≈ 85.2 µM)	25 µg/mL (≈ 42.6 µM)	50 µg/mL (≈ 85.2 µM)	23 mm	21 mm	25 mm	MIC [19]: 25 µg/mL (≈ 42.6 µM); MIC [20]: 50 µg/mL (≈ 85.2 µM); MIC [21]: 6.25 µg/mL (≈ 10.7 µM); inhibition zone (IZ) [22]: 24 mm; MIC [23]: 25 µg/mL (≈ 42.6 µM); inhibition zone (IZ) [24]: 23 mm; MIC [25]: 12.5 µg/mL (≈ 21.3 µM)
N#Cc1ccc(Nc2nc(Oc3ccnc4ccccc34)nc(N3CCN(c4cccc(C(F)(F)F)c4)CC3)n2)cc1C(F)(F)F	27 mm	25 µg/mL (≈ 39.3 µM)	27 mm	12.5 µg/mL (≈ 19.6 µM)	12.5 µg/mL (≈ 19.6 µM)	28 mm	27 mm	28 mm	26 mm	38.7 µM	> 100 µM	74.1 µM	26 mm	25 µg/mL (≈ 39.3 µM)	12.5 µg/mL (≈ 19.6 µM)	6.25 µg/mL (≈ 9.82 µM)	12.5 µg/mL (≈ 19.6 µM)	25 mm	25 mm	28 mm	inhibition at 6.25 µg/mL [26]: 99%; MIC [19]: 6.25 µg/mL (≈ 9.82 µM); MIC [20]: 12.5 µg/mL (≈ 19.6 µM); MIC [21]: 6.25 µg/mL (≈ 9.82 µM); inhibition zone (IZ) [22]: 25 mm; MIC [23]: 25 µg/mL (≈ 39.3 µM); inhibition zone (IZ) [24]: 23 mm; MIC [25]: 12.5 µg/mL (≈ 19.6 µM)
COc1ccc(CN2CCN(c3nc(Nc4ccc(C#N)c(C(F)(F)F)c4)nc(Oc4ccnc5ccccc45)n3)CC2)c(OC)c1OC	26 mm	25 µg/mL (≈ 37.2 µM)	27 mm	6.25 µg/mL (≈ 9.29 µM)	12.5 µg/mL (≈ 18.6 µM)	28 mm	27 mm	26 mm	26 mm	> 100 µM	> 100 µM	> 100 µM	25 mm	25 µg/mL (≈ 37.2 µM)	12.5 µg/mL (≈ 18.6 µM)	6.25 µg/mL (≈ 9.29 µM)	12.5 µg/mL (≈ 18.6 µM)	26 mm	25 mm	28 mm	inhibition at 6.25 µg/mL [26]: 99%; MIC [19]: 6.25 µg/mL (≈ 9.29 µM); MIC [20]: 12.5 µg/mL (≈ 18.6 µM); MIC [21]: 6.25 µg/mL (≈ 9.29 µM); inhibition zone (IZ) [22]: 26 mm; MIC [23]: 12.5 µg/mL (≈ 18.6 µM); inhibition zone (IZ) [24]: 23 mm; MIC [25]: 12.5 µg/mL (≈ 18.6 µM)
COc1ccc(N2CCN(c3nc(Nc4ccc(C#N)c(C(F)(F)F)c4)nc(Oc4ccnc5ccccc45)n3)CC2)cc1	24 mm	50 µg/mL (≈ 83.5 µM)	27 mm	12.5 µg/mL (≈ 20.9 µM)	25 µg/mL (≈ 41.8 µM)	28 mm	25 mm	28 mm	25 mm	> 100 µM	> 100 µM	> 100 µM	24 mm	25 µg/mL (≈ 41.8 µM)	12.5 µg/mL (≈ 20.9 µM)	25 µg/mL (≈ 41.8 µM)	12.5 µg/mL (≈ 20.9 µM)	26 mm	23 mm	24 mm	MIC [19]: 6.25 µg/mL (≈ 10.4 µM); MIC [20]: 12.5 µg/mL (≈ 20.9 µM); MIC [21]: 6.25 µg/mL (≈ 10.4 µM); inhibition zone (IZ) [22]: 24 mm; MIC [23]: 25 µg/mL (≈ 41.8 µM); inhibition zone (IZ) [24]: 23 mm; MIC [25]: 25 µg/mL (≈ 41.8 µM)
